The values that follow come from ChEMBL document CHEMBL1641579, “Synthesis and biological evaluation of 7-substituted-1-(3-bromophenylamino)isoquinoline-4-carbonitriles as inhibitors of myosin light chain kinase and epidermal growth factor receptor” (Bioorg Med Chem, 2011).

Assay [1] has as its target Mitogen-activated protein kinase 3 (Homo sapiens) (UniProt P27361). The assay can be described thus: Inhibition of ERK1 assessed as residual activity at 10 uM. In short, it runs like this: (§1)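 Kinase panel screen run as a radioactive activity assay at single compound concentration. Score reported as percent activity remaining relative to DMSO controls (100%).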
The target of assay [2] is Ribosomal protein S6 kinase alpha-3 (Homo sapiens) (UniProt P51812). The assay can be described thus: Inhibition of RSK2 assessed as residual activity at 10 uM. The procedure, abridged: (§2)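 Panel screen by radioactive kinase assay at a single inhibitor concentration. Score is the percent activity remaining relative to DMSO controls (100%).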
Chain of Ribosomal protein S6 kinase alpha-3 (Homo sapiens) (P51812 whole entry): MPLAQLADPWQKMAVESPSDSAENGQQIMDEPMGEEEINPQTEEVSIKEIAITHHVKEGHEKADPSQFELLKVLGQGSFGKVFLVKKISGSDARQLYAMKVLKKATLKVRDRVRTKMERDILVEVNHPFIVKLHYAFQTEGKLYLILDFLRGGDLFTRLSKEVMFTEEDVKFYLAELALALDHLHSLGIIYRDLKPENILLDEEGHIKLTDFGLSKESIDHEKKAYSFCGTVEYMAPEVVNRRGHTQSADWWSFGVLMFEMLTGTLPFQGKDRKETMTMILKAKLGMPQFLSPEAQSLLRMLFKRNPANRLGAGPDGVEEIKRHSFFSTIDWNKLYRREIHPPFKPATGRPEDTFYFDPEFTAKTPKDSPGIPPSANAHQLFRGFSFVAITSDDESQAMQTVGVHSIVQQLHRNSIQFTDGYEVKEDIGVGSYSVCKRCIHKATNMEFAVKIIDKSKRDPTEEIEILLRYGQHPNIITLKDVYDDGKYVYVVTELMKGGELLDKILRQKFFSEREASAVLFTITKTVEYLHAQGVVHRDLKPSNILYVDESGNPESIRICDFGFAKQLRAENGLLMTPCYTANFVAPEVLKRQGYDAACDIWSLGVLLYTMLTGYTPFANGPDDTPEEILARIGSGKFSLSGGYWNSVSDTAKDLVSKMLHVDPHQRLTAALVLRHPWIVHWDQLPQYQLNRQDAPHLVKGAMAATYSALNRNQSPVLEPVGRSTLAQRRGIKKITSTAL
Assay [3] addresses Tyrosine-protein kinase Lck (Homo sapiens) (UniProt P06239). The assay can be described thus: Inhibition of Lck assessed as residual activity at 10 uM. In short, it runs like this:
as §1

For assay [4], the target named is RAC-beta serine/threonine-protein kinase (Homo sapiens) (UniProt P31751). The assay is described as follows: Inhibition of PKBbeta assessed as residual activity at 10 uM. The procedure, abridged:
as §2

Assay [5] has as its target Tyrosine-protein kinase Yes (Homo sapiens) (UniProt P07947). The assay can be described thus: Inhibition of YES1 assessed as residual activity at 10 uM. The procedure, abridged:
as §2

Assay [6] concerns the target Serine/threonine-protein kinase pim-2 (Homo sapiens) (UniProt Q9P1W9). The assay can be described thus: Inhibition of PIM2 assessed as residual activity at 10 uM. The procedure, abridged: as §2
For assay [7], the target named is Homeodomain-interacting protein kinase 3 (Homo sapiens) (UniProt Q9H422). The assay is described as follows: Inhibition of HIPK3 assessed as residual activity at 10 uM. In short, it runs like this: as §1
Chain of Homeodomain-interacting protein kinase 3 (Homo sapiens) (Q9H422 whole entry, looked up): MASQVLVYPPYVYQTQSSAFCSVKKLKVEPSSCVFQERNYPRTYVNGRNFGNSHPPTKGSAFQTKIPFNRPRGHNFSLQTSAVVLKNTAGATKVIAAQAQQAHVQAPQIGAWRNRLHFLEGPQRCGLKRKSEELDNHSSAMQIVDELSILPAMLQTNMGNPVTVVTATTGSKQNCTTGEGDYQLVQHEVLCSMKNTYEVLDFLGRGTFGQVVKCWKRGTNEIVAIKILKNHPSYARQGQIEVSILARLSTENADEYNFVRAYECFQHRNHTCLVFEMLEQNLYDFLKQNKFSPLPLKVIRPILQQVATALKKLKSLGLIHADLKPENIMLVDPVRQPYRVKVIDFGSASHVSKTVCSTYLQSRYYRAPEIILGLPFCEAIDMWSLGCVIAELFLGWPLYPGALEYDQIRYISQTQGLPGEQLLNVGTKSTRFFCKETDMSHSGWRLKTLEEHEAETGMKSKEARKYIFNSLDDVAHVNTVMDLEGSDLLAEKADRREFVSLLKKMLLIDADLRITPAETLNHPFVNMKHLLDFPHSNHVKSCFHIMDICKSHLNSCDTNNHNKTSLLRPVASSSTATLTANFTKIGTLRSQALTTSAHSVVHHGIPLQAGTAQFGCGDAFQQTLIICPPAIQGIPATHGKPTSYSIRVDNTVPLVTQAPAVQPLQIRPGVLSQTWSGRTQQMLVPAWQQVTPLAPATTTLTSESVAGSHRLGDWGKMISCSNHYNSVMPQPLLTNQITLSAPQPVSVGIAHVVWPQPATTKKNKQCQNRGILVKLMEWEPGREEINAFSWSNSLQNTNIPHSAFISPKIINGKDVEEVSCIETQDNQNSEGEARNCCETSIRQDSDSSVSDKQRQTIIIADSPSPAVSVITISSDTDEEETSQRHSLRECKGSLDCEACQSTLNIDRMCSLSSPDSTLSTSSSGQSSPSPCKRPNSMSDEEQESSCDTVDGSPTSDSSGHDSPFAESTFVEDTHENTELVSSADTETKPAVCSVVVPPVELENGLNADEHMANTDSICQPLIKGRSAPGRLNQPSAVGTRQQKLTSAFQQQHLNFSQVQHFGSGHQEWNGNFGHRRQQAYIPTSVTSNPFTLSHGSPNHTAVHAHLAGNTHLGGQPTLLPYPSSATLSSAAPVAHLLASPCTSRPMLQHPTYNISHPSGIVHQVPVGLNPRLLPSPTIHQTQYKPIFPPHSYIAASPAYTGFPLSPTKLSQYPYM
The target in assay [8] is Receptor-interacting serine/threonine-protein kinase 2 (Homo sapiens) (UniProt O43353). The assay is described as follows: Inhibition of RIPK2 assessed as residual activity at 10 uM. In short, it runs like this: as §2
Chain of Receptor-interacting serine/threonine-protein kinase 2 (Homo sapiens) (O43353 whole entry, canonical isoform): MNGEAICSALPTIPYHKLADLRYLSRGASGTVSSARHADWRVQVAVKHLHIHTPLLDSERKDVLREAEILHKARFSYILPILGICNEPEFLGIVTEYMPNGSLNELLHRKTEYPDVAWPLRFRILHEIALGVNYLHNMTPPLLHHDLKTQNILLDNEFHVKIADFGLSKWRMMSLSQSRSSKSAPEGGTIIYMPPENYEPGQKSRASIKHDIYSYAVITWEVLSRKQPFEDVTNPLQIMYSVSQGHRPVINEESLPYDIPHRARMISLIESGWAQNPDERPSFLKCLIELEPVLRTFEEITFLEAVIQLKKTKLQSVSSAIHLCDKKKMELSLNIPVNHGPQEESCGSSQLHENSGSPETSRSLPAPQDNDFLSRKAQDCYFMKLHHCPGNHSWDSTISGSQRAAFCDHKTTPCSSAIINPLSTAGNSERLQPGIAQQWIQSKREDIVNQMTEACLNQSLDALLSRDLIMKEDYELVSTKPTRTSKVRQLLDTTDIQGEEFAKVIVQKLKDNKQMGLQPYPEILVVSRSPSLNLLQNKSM
The target in assay [9] is Casein kinase I isoform alpha (Homo sapiens) (UniProt P48729). The assay is described as follows: Inhibition of CK1 assessed as residual activity at 10 uM. The procedure, abridged: as §1
Assay [10] concerns the target T1, Mitogen-activated protein kinase kinase kinase kinase 2 (Homo sapiens) (UniProt Q12851).
T1 sequence (whole entry): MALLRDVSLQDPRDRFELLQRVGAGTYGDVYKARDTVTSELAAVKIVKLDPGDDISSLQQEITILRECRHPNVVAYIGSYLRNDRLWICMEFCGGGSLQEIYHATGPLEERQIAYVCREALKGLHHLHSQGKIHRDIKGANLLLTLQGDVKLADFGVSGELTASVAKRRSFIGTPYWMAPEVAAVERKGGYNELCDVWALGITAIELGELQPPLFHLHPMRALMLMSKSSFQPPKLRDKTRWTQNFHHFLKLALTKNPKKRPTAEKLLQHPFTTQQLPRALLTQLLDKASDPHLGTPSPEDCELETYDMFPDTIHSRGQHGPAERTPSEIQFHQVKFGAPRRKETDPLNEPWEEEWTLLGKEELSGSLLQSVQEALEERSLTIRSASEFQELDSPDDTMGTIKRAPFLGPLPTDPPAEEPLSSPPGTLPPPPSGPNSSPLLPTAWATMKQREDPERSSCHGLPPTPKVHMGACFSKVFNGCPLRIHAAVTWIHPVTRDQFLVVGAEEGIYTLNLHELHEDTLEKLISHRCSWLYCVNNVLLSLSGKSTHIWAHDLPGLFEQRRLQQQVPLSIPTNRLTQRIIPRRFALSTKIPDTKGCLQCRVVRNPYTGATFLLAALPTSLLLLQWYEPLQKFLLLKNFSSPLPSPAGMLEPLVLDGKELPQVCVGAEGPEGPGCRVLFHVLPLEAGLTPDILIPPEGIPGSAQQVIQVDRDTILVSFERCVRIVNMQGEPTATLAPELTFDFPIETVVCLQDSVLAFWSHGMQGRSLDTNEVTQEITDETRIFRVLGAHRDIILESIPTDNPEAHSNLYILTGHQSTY
The assay can be described thus: Inhibition of GCK assessed as residual activity at 10 uM. In short, it runs like this: as §1

For assay [11], the target named is Calcium/calmodulin-dependent protein kinase kinase 2 (Homo sapiens) (UniProt Q96RR4). The assay can be described thus: Inhibition of CAMKKbeta assessed as residual activity at 10 uM. The procedure, abridged: as §1
Assay [12] deals with T2, Serine/threonine-protein kinase BRSK2 (Homo sapiens) (UniProt Q8IWQ3).
T2 sequence (whole entry): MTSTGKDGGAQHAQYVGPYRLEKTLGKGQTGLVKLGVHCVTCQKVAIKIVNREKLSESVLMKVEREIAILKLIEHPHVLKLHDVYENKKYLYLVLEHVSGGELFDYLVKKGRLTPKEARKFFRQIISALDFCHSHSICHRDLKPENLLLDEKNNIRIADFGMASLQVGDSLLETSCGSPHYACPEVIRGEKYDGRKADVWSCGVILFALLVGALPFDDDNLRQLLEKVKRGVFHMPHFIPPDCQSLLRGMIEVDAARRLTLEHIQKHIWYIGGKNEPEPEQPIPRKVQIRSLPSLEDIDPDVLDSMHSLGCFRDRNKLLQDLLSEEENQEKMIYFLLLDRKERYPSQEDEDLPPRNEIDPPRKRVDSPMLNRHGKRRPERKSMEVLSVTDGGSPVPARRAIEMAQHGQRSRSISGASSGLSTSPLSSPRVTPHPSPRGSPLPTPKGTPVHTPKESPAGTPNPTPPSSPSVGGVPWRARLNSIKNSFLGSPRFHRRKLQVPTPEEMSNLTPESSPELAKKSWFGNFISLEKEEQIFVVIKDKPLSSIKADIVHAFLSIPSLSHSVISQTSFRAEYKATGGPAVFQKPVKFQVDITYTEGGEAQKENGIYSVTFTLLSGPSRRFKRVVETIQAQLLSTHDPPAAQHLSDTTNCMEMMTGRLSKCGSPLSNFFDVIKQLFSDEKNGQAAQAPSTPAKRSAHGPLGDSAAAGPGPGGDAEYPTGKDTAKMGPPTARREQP
The assay is described as follows: Inhibition of BRSK2 assessed as residual activity at 10 uM. The procedure, abridged:
as §1

The target in assay [13] is MAP kinase-interacting serine/threonine-protein kinase 2 (Homo sapiens) (UniProt Q9HBH9). The assay can be described thus: Inhibition of MNK2 assessed as residual activity at 10 uM. In short, it runs like this: as §2
Chain of MAP kinase-interacting serine/threonine-protein kinase 2 (Homo sapiens) (Q9HBH9 whole entry, looked up): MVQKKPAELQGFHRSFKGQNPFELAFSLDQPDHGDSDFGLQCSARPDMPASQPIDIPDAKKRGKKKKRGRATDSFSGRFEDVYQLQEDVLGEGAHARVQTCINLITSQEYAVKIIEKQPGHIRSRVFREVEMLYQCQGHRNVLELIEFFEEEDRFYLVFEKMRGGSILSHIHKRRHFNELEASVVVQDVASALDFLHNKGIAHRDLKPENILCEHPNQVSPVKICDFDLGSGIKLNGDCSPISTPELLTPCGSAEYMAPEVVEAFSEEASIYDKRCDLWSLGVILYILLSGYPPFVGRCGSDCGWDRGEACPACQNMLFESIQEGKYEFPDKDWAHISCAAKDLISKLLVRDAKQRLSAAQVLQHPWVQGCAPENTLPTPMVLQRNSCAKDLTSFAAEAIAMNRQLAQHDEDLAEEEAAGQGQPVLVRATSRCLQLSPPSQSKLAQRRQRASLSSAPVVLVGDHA
Assay [14] concerns the target Calcium/calmodulin-dependent protein kinase type 1 (Homo sapiens) (UniProt Q14012). The assay can be described thus: Inhibition of CAMK1 assessed as residual activity at 10 uM. In short, it runs like this: as §1
For assay [15], the target named is Homeodomain-interacting protein kinase 2 (Homo sapiens) (UniProt Q9H2X6). The assay can be described thus: Inhibition of HIPK2 assessed as residual activity at 10 uM. The procedure, abridged:
as §1

Chain of Tyrosine-protein kinase Yes (Homo sapiens) (P07947 2-543 limits assumed): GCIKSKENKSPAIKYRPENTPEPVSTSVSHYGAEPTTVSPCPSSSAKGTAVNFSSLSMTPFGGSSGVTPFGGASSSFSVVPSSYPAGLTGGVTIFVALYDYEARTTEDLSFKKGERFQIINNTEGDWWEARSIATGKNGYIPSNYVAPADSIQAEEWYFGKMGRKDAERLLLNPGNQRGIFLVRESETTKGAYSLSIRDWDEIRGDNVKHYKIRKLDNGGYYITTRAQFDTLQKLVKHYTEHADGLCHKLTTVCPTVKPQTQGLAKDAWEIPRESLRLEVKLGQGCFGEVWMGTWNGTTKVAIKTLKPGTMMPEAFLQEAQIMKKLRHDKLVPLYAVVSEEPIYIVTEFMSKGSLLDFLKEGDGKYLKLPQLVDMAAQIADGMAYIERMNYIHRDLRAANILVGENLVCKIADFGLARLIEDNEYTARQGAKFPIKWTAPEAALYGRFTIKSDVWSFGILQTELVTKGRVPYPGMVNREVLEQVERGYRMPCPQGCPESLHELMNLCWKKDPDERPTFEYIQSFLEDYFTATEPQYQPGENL
Chain of Tyrosine-protein kinase Lck (Homo sapiens) (P06239 whole entry, looked up): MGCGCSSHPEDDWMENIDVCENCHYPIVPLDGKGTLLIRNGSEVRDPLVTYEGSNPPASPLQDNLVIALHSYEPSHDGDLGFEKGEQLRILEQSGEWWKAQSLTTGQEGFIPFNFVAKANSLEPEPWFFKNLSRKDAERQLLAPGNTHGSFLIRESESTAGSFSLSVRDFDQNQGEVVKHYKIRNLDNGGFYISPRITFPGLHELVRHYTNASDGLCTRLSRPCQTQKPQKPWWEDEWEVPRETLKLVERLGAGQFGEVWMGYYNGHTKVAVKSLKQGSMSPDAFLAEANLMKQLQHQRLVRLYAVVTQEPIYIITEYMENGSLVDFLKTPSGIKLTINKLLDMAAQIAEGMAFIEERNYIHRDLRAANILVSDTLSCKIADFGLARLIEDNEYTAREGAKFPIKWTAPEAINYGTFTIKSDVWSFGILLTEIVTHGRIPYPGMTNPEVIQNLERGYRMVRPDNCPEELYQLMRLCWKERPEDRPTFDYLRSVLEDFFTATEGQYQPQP
Chain of RAC-beta serine/threonine-protein kinase (Homo sapiens) (P31751 whole entry): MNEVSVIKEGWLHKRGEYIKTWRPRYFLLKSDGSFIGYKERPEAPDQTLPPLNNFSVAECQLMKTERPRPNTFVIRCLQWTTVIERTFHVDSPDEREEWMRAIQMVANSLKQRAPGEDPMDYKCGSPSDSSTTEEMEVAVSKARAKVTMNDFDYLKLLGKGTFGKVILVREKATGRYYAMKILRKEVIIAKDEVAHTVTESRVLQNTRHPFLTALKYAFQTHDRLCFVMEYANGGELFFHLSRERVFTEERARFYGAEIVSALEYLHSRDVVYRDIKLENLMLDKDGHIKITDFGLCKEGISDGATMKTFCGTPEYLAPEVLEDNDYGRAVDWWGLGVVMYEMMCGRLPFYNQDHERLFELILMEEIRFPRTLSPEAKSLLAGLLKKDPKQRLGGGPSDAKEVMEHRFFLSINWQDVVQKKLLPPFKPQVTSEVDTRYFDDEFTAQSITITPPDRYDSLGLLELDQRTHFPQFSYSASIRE
Chain of Calcium/calmodulin-dependent protein kinase type 1 (Homo sapiens) (Q14012 whole entry, looked up): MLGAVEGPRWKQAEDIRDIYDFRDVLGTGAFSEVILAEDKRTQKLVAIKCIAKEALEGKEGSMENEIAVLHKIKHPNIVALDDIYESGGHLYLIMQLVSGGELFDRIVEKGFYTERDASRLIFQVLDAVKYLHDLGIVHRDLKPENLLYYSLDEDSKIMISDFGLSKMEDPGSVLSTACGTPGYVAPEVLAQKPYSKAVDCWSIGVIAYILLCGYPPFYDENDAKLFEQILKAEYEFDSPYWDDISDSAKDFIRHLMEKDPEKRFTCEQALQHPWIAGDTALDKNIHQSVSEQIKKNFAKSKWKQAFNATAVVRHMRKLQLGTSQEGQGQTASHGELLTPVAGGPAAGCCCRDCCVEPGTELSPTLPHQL

As to `CN1CCN(CCC(=O)Nc2ccc3c(C#N)cnc(Nc4cccc(Br)c4)c3c2)CC1`, the Activity in [1] turned out to be 85%; in assay [2], 71%; in assay [3], 32%; in assay [4], 87%; in assay [5] it was 36%; in assay [6], 92%. Further, the Activity in assay [7] worked out at 87%; in [8], 66%; in [9], 100%; in assay [10], 84%; in assay [11], 87%; in [12] it was 100%. Also, the results for the Activity in assay [13], in assay [14] and in [15] were 85%, 14% and 88%, respectively.
Take `CN(C)CCCC(=O)Nc1ccc2c(C#N)cnc(Nc3cccc(Br)c3)c2c1`: the Activity in assay [1] was 93%; in assay [2], 82%; in [3], 32%; in assay [4], 85%; in assay [5], 36%; in assay [6], 89%. Besides, the Activity was 93% in [7]; 82% in [8]; 100% in [9]; 80% in assay [10]; 92% in assay [11]; 75% in [12]. The Activity in assay [13] was 100%; in assay [14] it was 15%; in assay [15], 93%.
Regarding `CN(C)C/C=C/C(=O)Nc1ccc2c(C#N)cnc(Nc3cccc(Br)c3)c2c1`, the Activity was 83% in assay [1]; 87% in [2]; 60% in assay [3]; 37% in assay [4]; 32% in assay [5]; 89% in assay [6]. The Activity was determined as 91% in assay [7]; 79% in assay [8]; 88% in assay [9]; 84% in assay [10]; 91% in [11]; 75% in assay [12]. The Activity was found to be 92% in assay [13], 25% in assay [14] and 95% in [15].
